ChEMBL document CHEMBL1139469, “Synthesis and 3D QSAR of new pyrazolo[3,4-b]pyridines: potent and selective inhibitors of A1 adenosine receptors” (J Med Chem, 2005)

Assays:
[1] = molecular target: Adenosine receptor A2a (Bos taurus); assay: Displacement of [3H]CGS-21680 from adenosine A2A receptor in bovine striatal membranes
[2] = molecular target: Adenosine receptor A1 (Bos taurus) (UniProt P28190); assay: Displacement of [3H]DPCPX from bovine adenosine A1 receptor in bovine cortical membranes
Adenosine receptor A1 [3] = molecular target: T1, Adenosine receptor A1 (Bos taurus, UniProt P28190); assay: Displacement of [3H]DPCPX from adenosine A1 receptor in bovine cerebral cortical membranes; format: cell membranes
T1 sequence (P28190 whole entry): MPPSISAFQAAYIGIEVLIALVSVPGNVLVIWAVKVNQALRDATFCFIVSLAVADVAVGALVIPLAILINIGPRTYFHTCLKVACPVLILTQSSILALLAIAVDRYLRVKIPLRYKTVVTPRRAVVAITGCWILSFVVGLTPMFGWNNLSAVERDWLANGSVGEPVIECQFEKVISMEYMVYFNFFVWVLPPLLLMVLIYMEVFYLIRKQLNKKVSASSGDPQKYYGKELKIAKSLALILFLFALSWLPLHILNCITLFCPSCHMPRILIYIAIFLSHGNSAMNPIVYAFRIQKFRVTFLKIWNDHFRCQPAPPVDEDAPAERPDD
Summary of the method: (§1)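 [3H]DPCPX was displaced from A1 sites in bovine cortical membranes. Compounds were taken up in DMSO and diluted in assay buffer, with DMSO at 2% or less final. Ki used at least six concentrations across 3 orders of magnitude and was the mean ± SEM of three independent assays in triplicate.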

[4] = molecular target: T2, Adenosine receptor A3 (Homo sapiens) (UniProt P0DMS8); assay: Displacement of [125I]AB-MECA from human adenosine A3 receptor expressed in CHO cells at 10 uM
T2 sequence (whole entry): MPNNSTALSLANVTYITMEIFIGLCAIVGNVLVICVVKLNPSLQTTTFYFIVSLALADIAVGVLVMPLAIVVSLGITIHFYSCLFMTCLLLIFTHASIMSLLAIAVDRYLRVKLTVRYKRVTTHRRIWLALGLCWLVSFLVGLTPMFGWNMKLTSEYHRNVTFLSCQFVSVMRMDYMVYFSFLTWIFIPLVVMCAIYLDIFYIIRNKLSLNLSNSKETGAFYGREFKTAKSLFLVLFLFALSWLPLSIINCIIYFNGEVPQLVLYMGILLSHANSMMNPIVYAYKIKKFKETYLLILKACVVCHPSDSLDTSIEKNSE

Adenosine receptor A1 [5] = molecular target: T3, Adenosine receptor A1 (Homo sapiens, UniProt P30542); assay: Displacement of [3H]DPCPX from human adenosine A1 receptor expressed in CHO cells; format: cell-based
T3 sequence (P30542 whole entry): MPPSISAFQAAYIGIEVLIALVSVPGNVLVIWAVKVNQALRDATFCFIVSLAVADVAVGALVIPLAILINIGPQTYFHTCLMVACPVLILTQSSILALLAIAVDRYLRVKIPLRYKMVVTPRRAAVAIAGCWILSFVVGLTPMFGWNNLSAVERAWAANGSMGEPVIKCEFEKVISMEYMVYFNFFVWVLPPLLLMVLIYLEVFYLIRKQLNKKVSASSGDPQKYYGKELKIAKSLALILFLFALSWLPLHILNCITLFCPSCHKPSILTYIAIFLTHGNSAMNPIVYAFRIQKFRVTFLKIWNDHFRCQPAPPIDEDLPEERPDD
Summary of the method: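 Binding used CHO cells transfected with human A1 receptor, with displacement of specific [3H]DPCPX binding. Ligands were in DMSO diluted into buffer, with no more than 2% DMSO final, over at least six concentrations spanning 3 orders of magnitude. Ki values were means ± SEM of three separate assays, each performed in triplicate.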

[6] = test system: Adenosine receptor A2a (Bos taurus); assay: Displacement of [3HCGS21680 from adenosine A2A receptor in bovine striatal membranes at 10 uM
[7] = molecular target: T4, Adenosine receptor A1 (Bos taurus) (UniProt P28190); assay: Displacement of [3H]DPCPX from adenosine A1 receptor in bovine cerebral cortical membranes at 10 uM; format: cell membranes
T4 sequence (whole entry): T1 sequence (P28190 whole entry)
Summary of the method: as §1

Adenosine receptor A1 [8] = molecular target: T1, Adenosine receptor A1; assay: Displacement of [3H]DPCPX from adenosine A1 receptor in bovine cerebral cortical membranes in presence of GTP; format: cell membranes
Summary of the method: (§2)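 [3H]DPCPX competition binding on bovine cortical membranes, run side by side without and with 1 mM GTP. Compounds dissolved in DMSO and diluted in assay buffer, final DMSO at most 2%. At least six concentrations spanning 3 orders of magnitude were used. Ki given as mean ± SEM of three experiments.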

Adenosine receptor A1 [9] = molecular target: T1, Adenosine receptor A1; assay: Displacement of [3H]DPCPX from adenosine A1 receptor in bovine cerebral cortical membranes in absence of GTP; format: cell membranes
Summary of the method: as §2

SMILES	Ki [1]	Ki [2]	Ki (Adenosine receptor A1 [3])	inhibition [4]	Ki (Adenosine receptor A1 [5])	inhibition [6]	inhibition [7]	Ki (Adenosine receptor A1 [8])	Ki (Adenosine receptor A1 [9])
CCCNc1c(C(=O)OC)cnc2c1cnn2CC(Cl)c1ccccc1 (stereo not given)	7670 nM	158 nM	170 nM	–	–	–	–	–	–
CCCOC(=O)c1cnc2c(cnn2CC(Cl)c2ccccc2)c1NC1CC1 (stereo not given)	–	–	–	2%	–	–	–	–	–
CCCNc1c(C(=O)OCCC)cnc2c1cnn2CC(Cl)c1ccccc1 (stereo not given)	1390 nM	158 nM	145 nM	–	–	–	–	–	–
CC(C)OC(=O)c1cnc2c(cnn2CC(Cl)c2ccccc2)c1NCCc1ccccc1 (stereo not given)	1520 nM	31.6 nM	31 nM	0%	–	–	–	–	–
CCOC(=O)c1cnc2c(cnn2CC(Cl)c2ccccc2)c1NCCc1ccc(OC)cc1 (stereo not given)	–	10 nM	10 nM	49%	25 nM	–	–	–	–
Cc1ccc(CCNc2c(C(=O)OC(C)C)cnc3c2cnn3CC(Cl)c2ccccc2)cc1 (stereo not given)	–	50.1 nM	48 nM	–	–	26%	–	–	–
CCCOC(=O)c1cnc2c(cnn2CC(Cl)c2ccccc2)c1N1CCOCC1 (stereo not given)	–	2000 nM	2150 nM	–	–	31%	–	–	–
COC(=O)c1cnc2c(cnn2CC(Cl)c2ccccc2)c1N1CCOCC1 (stereo not given)	–	10000 nM	–	–	–	0%	51%	–	–
CCCNc1c(C(=O)OC(C)CC)cnc2c1cnn2CC(Cl)c1ccccc1 (stereo not given)	–	50.1 nM	51 nM	–	–	40%	–	–	–
CCOC(=O)c1cnc2c(cnn2CC(Cl)c2ccccc2)c1NCCc1ccc(F)cc1 (stereo not given)	–	12.6 nM	12 nM	37%	16 nM	30%	–	–	–
CCCNc1c(C(=O)OC(C)C)cnc2c1cnn2CC(Cl)c1ccccc1 (stereo not given)	–	20 nM	24 nM	0%	–	11%	–	–	–
CCCNc1c(C(=O)OCC2CC2)cnc2c1cnn2CC(Cl)c1ccccc1 (stereo not given)	–	100 nM	109 nM	–	–	23%	–	–	–
CCC(C)OC(=O)c1cnc2c(cnn2CC(Cl)c2ccccc2)c1NCCc1ccccc1 (stereo not given)	–	63.1 nM	62 nM	–	–	46%	–	–	–
CCCCOC(=O)c1cnc2c(cnn2CC(Cl)c2ccccc2)c1N1CCOCC1 (stereo not given)	–	10000 nM	–	–	–	16%	63%	–	–
COC(=O)c1cnc2c(cnn2CC(Cl)c2ccccc2)c1NCCc1ccc(C)cc1 (stereo not given)	–	15.8 nM	15 nM	40%	148 nM	26%	–	–	–
CCOC(=O)c1cnc2c(cnn2CC(Cl)c2ccccc2)c1NCCc1ccccc1F (stereo not given)	–	15.8 nM	16 nM	53%	29 nM	–	–	–	–
CC(C)OC(=O)c1cnc2c(cnn2CC(Cl)c2ccccc2)c1NCCc1ccccc1Cl (stereo not given)	–	39.8 nM	44 nM	–	–	13%	–	–	–
Cc1ccc(CCNc2c(C(=O)OCC3CC3)cnc3c2cnn3CC(Cl)c2ccccc2)cc1 (stereo not given)	–	63.1 nM	63 nM	–	–	4%	–	–	–
CCOC(=O)c1cnc2c(cnn2CC(Cl)c2ccccc2)c1NCCc1ccc(C)cc1 (stereo not given)	–	20 nM	22 nM	38%	–	–	–	–	–
CCCCOC(=O)c1cnc2c(cnn2CC(Cl)c2ccccc2)c1NCCC (stereo not given)	–	1000 nM	959 nM	–	–	20%	–	–	–
CCCCOC(=O)c1cnc2c(cnn2CC(Cl)c2ccccc2)c1NCc1ccccc1 (stereo not given)	–	10000 nM	–	–	–	5%	27%	–	–
CC(C)OC(=O)c1cnc2c(cnn2CC(Cl)c2ccccc2)c1NC1CC1 (stereo not given)	–	31.6 nM	36 nM	0%	–	–	–	–	–
COc1ccc(CCNc2c(C(=O)OC(C)C)cnc3c2cnn3CC(Cl)c2ccccc2)cc1 (stereo not given)	–	7.94 nM	7 nM	52%	17 nM	–	–	7.7 nM	7.2 nM
COC(=O)c1cnc2c(cnn2CC(Cl)c2ccccc2)c1NCCc1ccc(OC)cc1 (stereo not given)	–	6.31 nM	6 nM	41%	94 nM	–	–	7.3 nM	6.3 nM
COC(=O)c1cnc2c(cnn2CC(Cl)c2ccccc2)c1NCCc1ccccc1 (stereo not given)	1230 nM	79.4 nM	88 nM	0%	–	–	–	–	–
COC(=O)c1cnc2c(cnn2CC(Cl)c2ccccc2)c1N1CCCC1 (stereo not given)	–	3980 nM	4240 nM	–	–	0%	–	–	–
CCCCOC(=O)c1cnc2c(cnn2CC(Cl)c2ccccc2)c1NC1CC1 (stereo not given)	–	1000 nM	895 nM	0%	–	11%	–	–	–
CCOC(=O)c1cnc2c(cnn2CC(Cl)c2ccccc2)c1NCCc1ccc(Cl)cc1 (stereo not given)	–	20 nM	19 nM	46%	153 nM	63%	–	–	–
